Screens deposited in PubChem by several laboratories.
Hits are enriched below; roughly 3.1% of the tested compounds scored in any of these assays.
PHOSPHO1 block = PHOSPHO1 (human) inhibition; AID 1565; recombinant PHOSPHO1, absorbance phosphatase assay; inhibition, % at 13.3 µM; actives 1.1% (n = 290,000); in the data active means inhibition above about 60%
Target sequence (Q8TCT1 whole entry, looked up): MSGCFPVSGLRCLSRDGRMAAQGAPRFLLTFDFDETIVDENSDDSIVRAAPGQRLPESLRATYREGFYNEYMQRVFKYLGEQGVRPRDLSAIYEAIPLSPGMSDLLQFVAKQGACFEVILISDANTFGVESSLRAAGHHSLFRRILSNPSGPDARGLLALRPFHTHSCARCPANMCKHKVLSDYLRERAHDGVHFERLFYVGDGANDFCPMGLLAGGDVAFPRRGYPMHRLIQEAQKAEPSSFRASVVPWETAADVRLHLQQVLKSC
HCV NS3 hel inh = inhibitors of Hepatitis C virus NS3 helicase; inhibition, % at 10.9 µM; AID 1800; actives 0.56% (n = 290,000); NS3 helicase DNA unwinding, Cy5 molecular beacon fluorescence;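 active means inhibition above the mean of all tested compounds plus 3 SD, set per campaign, cut at about 35% in these data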
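Test system: hepatitis C virus NS3 helicase domain fragment enzyme. Also added: annealed dual-labelled DNA beacon duplex, ATP-started. Timing: 60 min unwinding reaction at 25 °C after ATP addition. Technique: Cy5 fluorescence. Measure: % inhibition of unwinding.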
core dimer inh = HCV core protein dimerization inhibition. actives 0.33% (n = 300,000). inhibition, % at 5 µM. TR-FRET GST/Flag-core106 dimerization, 1536-well. AID 1899;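 active means inhibition above the mean of all tested compounds plus 3 SD, set per screening campaign, cut at about 45% in these data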
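System: GST-tagged and Flag-tagged HCV core protein residues 1-106 / Input: core106 proteins, GST 13.5 nM and Flag 17 nM / Buffer or medium: KF-containing HEPES buffer, pH 7.45, DTT, CHAPS, BSA / Probe or stimulus: Eu-anti-GST and XL665-anti-Flag labelled anti-tag antibodies / Schedule: 4 h, 22.5 °C incubation / Technique: TR-FRET 671 and 617 nm emission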
VIM-2 inh = inhibitors of Pseudomonas aeruginosa VIM-2 metallo-beta-lactamase | purified VIM-2, nitrocefin hydrolysis, epi-absorbance fluorescence | inhibition, % at 5.6 µM | actives 0.89% (n = 290,000) | AID 1527;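 active means inhibition above the mean of all tested compounds plus 3 SD, cutoff set per screening run, cut at about 7.5% in these data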;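 further: red hydrolysis product quenches plate fluorescence so inhibitors raise well fluorescence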
UBC9 SUMO inh = SUMOylation inhibition. AID 2006. inhibition, % at 35 µM. actives 0.36% (n = 290,000). HTRF SUMOylation assay, SAE1/SAE2 + UBC9, in vitro. P63279; in the data active means inhibition above about 50%, passing the limit was not always enough
Target sequence (P63279 whole entry, looked up): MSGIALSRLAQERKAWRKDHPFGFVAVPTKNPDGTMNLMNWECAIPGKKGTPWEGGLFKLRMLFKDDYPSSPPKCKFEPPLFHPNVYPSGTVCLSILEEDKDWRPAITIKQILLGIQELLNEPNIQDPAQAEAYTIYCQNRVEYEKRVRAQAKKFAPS
IMP-1 inhibitor = blocks Pseudomonas aeruginosa IMP-1 metallo-beta-lactamase. inhibition, % at 5.6 µM. actives 0.45% (n = 290,000). purified IMP-1, nitrocefin hydrolysis, epi-absorbance fluorescence. AID 1556;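 active means inhibition above the mean plus 3 SD of all compounds in the same screening run, cut at about 4.5% in these data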
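Assay system: purified IMP-1; Quantity: IMP-1 0.2 nM before substrate addition; Medium: HEPES buffer pH 7.1 with ZnSO4 and Brij 35; Incubation: 15 min enzyme–compound preincubation, then 25 min nitrocefin reaction, 25 °C; Signal: fluorescence quenching readout, ex 480/em 530 nm; Controls: DMSO with and without IMP-1; Repeats: singlicate testing.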
NS3 hel confirm = HCV NS3 helicase inhibition, confirmation assay | shares compounds with HCV NS3 hel inh | NS3 helicase DNA unwinding, Cy5 molecular beacon fluorescence | inhibition, % at 10.9 µM | actives 31% (n = 1,600);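 active means inhibition above the mean of all tested compounds plus 3 SD, cutoff set per campaign, cut at about 36% in these data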
FID counter trip = counter-screen for HCV NS3 helicase inhibitors: DNA intercalator displacement; DNA fluorescent intercalator displacement, fluorescence; AID 1945; actives 4% (n = 1,600); inhibition, % at 7.9 µM; shares compounds with HCV NS3 hel inh; in the data active means inhibition above about 37%;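 further: higher means more displacement of ethidium bromide from the DNA hairpin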
FID counter DR = counter-screen for HCV NS3 helicase inhibitors: DNA intercalator displacement dose response; 120 tested, under 10 active; IC50, µM; shares compounds with HCV NS3 hel inh; fluorescent intercalator displacement from DNA, fluorescence; AID 2172; call rule not given here
Of the large screens only hits and unclear results are named; the others gave an inactive call (follow-up assays come after a bar, where shown).

O=C(NNC1CC(=O)N(c2ccc(Cl)cc2)C1=O)c1ccccc1Cl (stereo unspecified)	HCV NS3 hel inh 38 | NS3 hel confirm inactive | FID counter trip inactive
CC(=O)c1ccc(OC(=O)/C=C/c2ccccc2)cc1	HCV NS3 hel inh 39 | NS3 hel confirm inactive | FID counter trip inactive
COc1ccc(OCc2cc(C(=O)NC3CCOC(C)(C)C3)no2)c2ccccc12 (stereo unspecified)	HCV NS3 hel inh 47 | NS3 hel confirm inactive | FID counter trip inactive
Cc1cc(Nc2ccc(F)cc2Cl)n2nc(C)nc2n1	none
O=C(Oc1ccc(NC(=O)c2cc3c(cc2Br)OCO3)cc1)c1ccccc1	none | NS3 hel confirm inactive | FID counter trip inactive
CCCOc1ccc(C(=O)Nc2ccc(N(C)C)cc2)cc1	none
CC1CC(C)CN(S(=O)(=O)N2CCC(C(=O)NCCc3ccccc3)CC2)C1 (stereo unspecified)	none
Cc1cc(O)c(C=O)c2c1C(=O)Oc1c(CO)c(O)c3c(c1O2)C(O)OC3=O (stereo unspecified)	HCV NS3 hel inh 47, UBC9 SUMO inh 96 | NS3 hel confirm 62 | FID counter trip 86
CCN(CC)CCn1c2c(c(SCC(=O)Nc3nccs3)nc1=O)CCCC2	none (no result: PHOSPHO1 block, HCV NS3 hel inh, VIM-2 inh, UBC9 SUMO inh, IMP-1 inhibitor)
Cc1ccc(S(=O)(=O)Nc2cc(C(=O)O)ccc2N2CCCCC2)cc1	HCV NS3 hel inh 75 | NS3 hel confirm inactive | FID counter trip inactive
N#C/C(=C\c1ccc(O)c(Br)c1)C(=O)NCc1ccccc1	none
CCCn1c(C(O)c2cccc(OC)c2)nc2ccccc21 (stereo unspecified)	HCV NS3 hel inh 42 (no result: core dimer inh) | NS3 hel confirm inactive | FID counter trip inactive
S=C(Nc1ccccc1)N1N=C(c2cccs2)CC1c1cccs1 (stereo unspecified)	none
O=C(CSCc1nc2c(nnn2Cc2ccc(F)cc2)c(=O)[nH]1)Nc1cccc(C(F)(F)F)c1	none
CC1CN(C(=O)c2ccc(N3CCCCC3)c([N+](=O)[O-])c2)CC(C)O1 (stereo unspecified)	none
Cc1cc(N2C(=O)C(=O)/C(=C(/O)c3ccc(F)cc3)C2c2ccc(Cl)cc2)no1 (stereo unspecified)	HCV NS3 hel inh 43 | NS3 hel confirm 68 | FID counter trip inactive
O=C(NC1CC1)c1sc2ccccc2c1Cl	none
Cc1ccc(NC(=O)c2ccccc2)cc1	none
C=CCOc1ccc(C2/C(=C(\O)c3ccc4c(c3)OCCO4)C(=O)C(=O)N2CCCN2CCOCC2)cc1 (stereo unspecified)	HCV NS3 hel inh 50.0 | NS3 hel confirm inactive | FID counter trip inactive
N=C1S/C(=C\c2ccco2)C(=O)N1c1ccc2c(c1)OCO2	HCV NS3 hel inh 39.7 (no result: UBC9 SUMO inh) | NS3 hel confirm inactive | FID counter trip inactive
CCOC(=O)C1=NN(C(=O)c2ccccc2)C(O)(c2ccc(C)cc2)C1 (stereo unspecified)	HCV NS3 hel inh 44 | NS3 hel confirm inactive | FID counter trip inactive
CCN(CC)S(=O)(=O)c1ccc(NC(=O)COC(=O)c2ccc(NC(=O)CC#N)cc2)cc1	HCV NS3 hel inh 41 | NS3 hel confirm inactive | FID counter trip inactive
COc1ccc(CCNC(=O)CCc2cc(OC)c(OC)c(OC)c2)cc1OC	none
CCC(CC)NC(=O)/C=C/c1ccccc1Cl	none
COc1ccccc1C(NC(C)=O)c1cc(Cl)c2cccnc2c1O (stereo unspecified)	HCV NS3 hel inh 40.3 | NS3 hel confirm inactive | FID counter trip inactive
O=C(N/N=C1/CC2CCC1C2)c1cc2ccccc2cc1O (stereo unspecified)	HCV NS3 hel inh 49 | NS3 hel confirm inactive | FID counter trip inactive
CNS(=O)(=O)c1cn(CC(=O)N(C)Cc2ccccc2)cc1S(=O)(=O)NC	none
Fc1ccc(CSc2nncn2NCc2ccccc2)cc1	none
Cc1cccc(OCC(=O)Nc2ccccc2N2CCCC2)c1C	none (no result: PHOSPHO1 block, HCV NS3 hel inh, VIM-2 inh, UBC9 SUMO inh, IMP-1 inhibitor)
O=C(CSc1nc2scc(-c3ccco3)c2c(=O)n1-c1ccccc1)NCC1CCCO1 (stereo unspecified)	HCV NS3 hel inh 86 | NS3 hel confirm inactive | FID counter trip inactive
CC(=O)c1ccc(NC(=S)N2CCN(S(=O)(=O)c3ccc(F)cc3)CC2)cc1	none
COc1ccc(OC)c(S(=O)(=O)N2CCC(C(=O)NCc3ccccn3)CC2)c1	none
CCOC(=O)CSc1nnc(-c2ccccc2NC(=O)c2ccccc2)o1	none
COc1ccc(CN(C(=O)Cc2c[nH]c3ccccc23)C(C(=O)NC2CCCCC2)c2ccc(C)o2)cc1 (stereo unspecified)	HCV NS3 hel inh 65, IMP-1 inhibitor 49 | NS3 hel confirm inactive | FID counter trip inactive
CC(C)C[C@H](NC(=O)[C@H](Cc1ccccc1)n1c(=O)[nH]c2ccccc2c1=O)C(=O)N1CCC[C@@H]1C(=O)O	HCV NS3 hel inh 39.0 | NS3 hel confirm inactive | FID counter trip inactive
Cc1ccc(/C=C2\SC(=S)N(CC(=O)Nc3ncc(Cc4ccccc4Cl)s3)C2=O)cc1	none
Cc1ccc(NC(=S)Nc2cccc3cnccc23)cc1C	none
O=C(Nc1ccccc1)c1ccc(OC(=O)c2ccccc2)cc1	none (no result: PHOSPHO1 block)
O=C(N/N=C\C=C\c1ccc([N+](=O)[O-])o1)c1cccs1	HCV NS3 hel inh 54, UBC9 SUMO inh 51 (no result: core dimer inh) | NS3 hel confirm inactive | FID counter trip inactive
CNc1ccc(Br)cc(C(=O)/C=C/c2cccc(Cl)c2Cl)c1=O	HCV NS3 hel inh 37, IMP-1 inhibitor 5.9 (no result: core dimer inh) | NS3 hel confirm 68 | FID counter trip inactive | FID counter DR inactive
O=C(NNC(=S)NC1CCCCC1)c1sc2ccccc2c1Cl	HCV NS3 hel inh 48 | NS3 hel confirm 46 | FID counter trip inactive
Cc1ncc([N+](=O)[O-])n1Cc1cccc(F)c1	none
S=c1[nH]nc(-c2ccc3ccccc3n2)n1-c1ccccc1Cl	none
O=C(O)CCC(=O)c1cccc2ccccc12	none
COc1ccc(-c2cc(C(=O)Nc3cc(C)ccc3O)no2)cc1	none
